# Only some compounds are listed: those with a hit (about 2.6% of all), similar ones and a draw of the others.
# Hep lipid drop: modulators of hepatic lipid droplet formation | 240,000 compounds, 0.4% hits | inhibition, % at 6.5 µM | AML12 mouse hepatocytes, oleate lipid droplets, BODIPY imaging | AID 1656;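 active means lipid droplet intensity inhibited by at least 50%, with more than 500 cells counted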
#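 Material: mouse AML12 hepatocyte cell line, fixed after treatment; Timing: compound with oleate, overnight; Technique: high-content imaging of BODIPY-stained droplets and DAPI nuclei; Probe or stimulus: oleate, 100 µM final; Dosing: compound at 6.5 µM only.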
# MEKK3 PB1 HTS: raises or lowers MEK5 binding to the human MEKK3 PB1 domain. 290,000 compounds, 1.4% hits. Q99759. bead-based flow cytometry, Alexa488-MEK5 binding to MEKK3; actives lie on both sides; 0 = blocked by unlabeled MEK5, 100 = vehicle. binding response (% of control), % at 10 µM;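 active means binding response more than 3 SD above or below the average of its plate-row segment, actives on both sides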;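 further: Alexa488 bead fluorescence after subtracting the streptavidin-only scavenger bead signal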
# Target sequence (Q99759 whole entry, looked up, the tested form may be a part): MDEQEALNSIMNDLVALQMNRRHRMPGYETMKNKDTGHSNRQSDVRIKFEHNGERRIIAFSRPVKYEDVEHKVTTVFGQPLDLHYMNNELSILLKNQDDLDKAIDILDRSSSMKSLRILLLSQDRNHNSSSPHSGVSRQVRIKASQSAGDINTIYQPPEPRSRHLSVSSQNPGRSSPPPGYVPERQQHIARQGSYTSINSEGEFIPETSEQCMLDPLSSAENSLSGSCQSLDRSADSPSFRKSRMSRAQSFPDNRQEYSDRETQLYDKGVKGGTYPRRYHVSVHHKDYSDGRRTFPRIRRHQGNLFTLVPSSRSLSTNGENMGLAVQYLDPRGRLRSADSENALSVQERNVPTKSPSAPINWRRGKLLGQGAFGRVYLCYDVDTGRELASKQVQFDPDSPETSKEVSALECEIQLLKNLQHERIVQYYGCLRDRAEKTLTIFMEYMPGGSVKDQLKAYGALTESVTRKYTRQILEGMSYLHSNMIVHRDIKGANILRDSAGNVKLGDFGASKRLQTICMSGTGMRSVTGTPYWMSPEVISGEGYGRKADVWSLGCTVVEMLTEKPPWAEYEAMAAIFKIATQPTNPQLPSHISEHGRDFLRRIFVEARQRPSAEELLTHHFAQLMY
# MEKK2 WT-MEK5: raises or lowers MEK5 binding to wildtype human MEKK2 PB1 domain. binding response (% of control), % at 10 µM. 290,000 compounds, 1.1% hits. AID 1531. bead flow cytometry, Alexa488-MEK5 binding to MEKK2 WT; actives lie on both sides. Q9Y2U5; in the data active means binding response below about 67% or above about 130%
# MEKK2 mut-MEK5: signal of MEK5 binding to mutant human MEKK2 PB1 domain; bead flow cytometry, Alexa488-MEK5 binding to MEKK2 mutant; AID 1530; percent response, % at 10 µM; 290,000 compounds, 0.35% hits; in the data active means percent response above about 24%, passing the limit was not always enough
# Hep lipid conf: confirmation of inhibitors of hepatic lipid droplet formation. AML12 mouse hepatocytes, BODIPY lipid droplet imaging; droplets induced with 100 µM oleic acid. inhibition, % at 5.2 µM. shares compounds with Hep lipid drop. 870 compounds, 65% hits;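 active means inhibition of lipid droplet metric at least 50%, with more than 300 cells in each of four replicates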;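 further: plate controls were DMSO with oleic acid for no effect and 5 µM Triacsin-C for full effect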
# AML12 tox img: counter-screen for cytotoxicity in AML12 mouse hepatocytes; shares compounds with Hep lipid drop; DAPI nuclear morphology cytotoxicity imaging; hits give high values; cells fed 100 µM oleate overnight; z-score at 5 µM; 870 compounds, 3% hits; AID 463200; in the data active means z-score above about 6.3;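 further: compound exposure lasted overnight at 37 °C before fixation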
# AML12 tox conf: confirmation of cytotoxicity in AML12 mouse hepatocytes; shares compounds with Hep lipid drop; cytotoxicity, % at 50 µM; AML12 mouse hepatocyte viability, ATP luminescence; cells loaded with 100 µM oleic acid; 530 tested, under 10 active; AID 463219;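 active means cytotoxicity above 50% in each of four replicates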;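 further: compound exposure lasted overnight at 37 °C before the ATP read; 0% = DMSO-treated cells and 100% = wells with no cells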
# An asterisk follows results filed as active; . = no result shown.
SMILES,Hep lipid drop,MEKK3 PB1 HTS,MEKK2 WT-MEK5,MEKK2 mut-MEK5,Hep lipid conf,AML12 tox img,AML12 tox conf
O=C(O)c1ccccc1S(=O)(=O)NCC(O)COC1CCCCC1 (configuration not stated),.,102,96,0,.,.,.
CCOc1ccc(NC(=O)CN(C)c2ccc(S(=O)(=O)N(C(C)C)C(C)C)cn2)cc1OCC,52*,101,101,-1,84*,0.016,38
CCOC(=O)C1=C(C)N=c2s/c(=C3/C(=O)Nc4ccccc43)c(=O)n2C1c1ccc(C)cc1 (configuration not stated),30,78,79,2,.,.,.
Cc1nc(NC(=O)C2CC2)sc1C(=O)N(C)C,70*,94,99,-5,-17,-0.32,.
O=S(=O)(NC1CCCCC1)c1ccc(N2CCOCC2)nc1,.,103,100,4,.,.,.
COc1ccc(C)cc1NC(=O)CCNS(=O)(=O)c1cccc(C(F)(F)F)c1,55*,99,96,-4,83*,0.18,6
Cc1ccccc1C(=O)NC1CCN(CC(=O)N2CCCCC2C)CC1 (configuration not stated),13,99,103,1,.,.,.
CC(=O)Nc1cc(NC(C)=O)cc(-c2nc3ccccc3[nH]2)c1,1,95,85,-11,.,.,.
CSc1ccc(/C=C(\NC(=O)c2ccco2)C(=O)N2CCCCC2)cc1,-7,98,94,-5,.,.,.
CCOc1ccc(CCNC(=O)C2(c3ccccc3)CC2)cc1OCC,56*,98,96,7,83*,-0.36,13
O=C(c1cccs1)N1CCN(Cc2ccccc2[N+](=O)[O-])CC1,-3,96,100,-2,.,.,.
COc1ccccc1/C=C\C(=O)NCC(=O)N/N=C/c1cccc(OC)c1O,6,102,105,4,.,.,.
O=C(NNC(=O)c1cccs1)c1ccc2ccccc2c1,12,94,92,-10,.,.,.
CCOC(=O)C1(C)NC(c2ccco2)C2C(=O)N(C)C(=O)C21 (configuration not stated),-4,99,99,-7,.,.,.
CC(C)[C@@H](C(=O)N1CCNCC1)n1cc(CCO)nn1,6,99,104,3,.,.,.
Fc1ccc2nc(C(F)(F)F)cc(N3CCOCC3)c2c1,17,100,101,0,.,.,.
COC(=O)c1ccc(-c2noc(CN(C)CC3CCCCO3)n2)cc1 (configuration not stated),50*,103,95,5,8,0.057,.
Nc1c(-c2ccccc2)sc2ccc3ccccc3[n+]12,-3,102,103,0,.,.,.
Cc1cc(=O)oc2cc(OCC(=O)N3CC[C@@]4(O)CCCC[C@H]4C3)c(Cl)cc12,-6,98,100,-1,.,.,.
CCN(CCn1cccn1)C(=O)c1cc(COc2ccc(F)cc2Cl)on1,55*,104,97,-7,-25,-0.41,.
CNC(=O)COc1ccccc1C(=O)Nc1ccc2c(c1)oc1ccccc12,.,103,101,1,.,.,.
CCn1nc(C)c(CNC(=O)CC2C(=O)NCCN2CC(C)(C)C)c1C (configuration not stated),10,99,92,-6,.,.,.
CCc1ccc(N(CC(=O)NCC2CCCO2)C(=O)CCC(=O)Nc2nccs2)cc1 (configuration not stated),1,104,99,-2,.,.,.
Cc1c(O)ccc(/C=N/Nc2nc(-c3cccnc3)nc3ccccc23)c1O,52*,97,106,-1,81*,11*,.
COc1ccc(NC(=S)NCCSc2ccc(C)cc2)c(OC)c1,.,97,97,2,.,.,.
SMILES,Hep lipid drop,MEKK3 PB1 HTS,MEKK2 WT-MEK5,MEKK2 mut-MEK5,Hep lipid conf,AML12 tox img,AML12 tox conf
O=C(NCc1ccccc1Cl)C1CCCN(S(=O)(=O)c2cccc3nonc23)C1 (configuration not stated),-8,99,95,-3,.,.,.
O=C(Nc1nc(-c2ccc(-c3ccccc3)cc2)cs1)C1CCCO1 (configuration not stated),61*,102,103,1,102*,0.32,9
COc1ccccc1/C=C/C(=O)NCC(=O)N/N=C/c1cc(Br)ccc1OC,73*,101,95,-3,106*,-1.1,18
c1ccc(-c2nnc(OCC3CCCO3)c3ccccc23)cc1 (configuration not stated),8,104,106,3,.,.,.
C=CCSc1n[nH]c(-c2ccc(OCCCC)cc2)n1,54*,97,99,-2,98*,0.3,13
Cc1cc(N2CCOCC2)n2nc(C)c(-c3ccc(Cl)cc3)c2n1,98*,104,102,2,110*,0.25,11
O=C1C(NS(=O)(=O)c2cccs2)=C(N2CCN(c3cccc(C(F)(F)F)c3)CC2)C(=O)c2ccccc21,52*,.,.,.,113*,-0.37,12
CC1CC(C)CN(C(=O)CSCC(=O)Nc2nc(-c3cccs3)cs2)C1 (configuration not stated),56*,.,.,.,108*,-0.11,9
c1cc2c(cc1-c1csc(NNC3=NCCCCC3)n1)OCCO2,90*,89,92,-8,100*,-0.51,39
O=C(C1=C[C@@H](c2ccccc2)C[C@@H](OCc2ccc(CO)cc2)O1)N1CCCCCCC1,0,99,90,-7,.,.,.
O=C(Nc1nnc(-c2ccccn2)o1)c1cccc(Cl)c1,28,87,96,-6,.,.,.
CCOc1ccc(CCNC(=O)Nc2cccc(OC)c2)cc1OCC,125*,95,101,3,110*,-0.61,9
CCOC(=O)Cn1nc(C)n(-c2cccc(Cl)c2)c1=O,0,102,100,0,.,.,.
Cc1c(Cl)sn(-c2ccc(Cl)cc2)c1=O,59*,102,101,0,-13,11*,.
CN1CCN(C2=Nc3cc(F)ccc3Cc3ccccc32)CC1,-42,102,109,3,.,.,.
COC(=O)C1(Cc2ccc(O)cc2)OC(=O)C(O)=C1c1ccc(O)cc1 (configuration not stated),-3,109,109,8,.,.,.
Cc1cccc2nc(COc3ccc(Cl)c4cccnc34)cn12,2,95,88,-6,.,.,.
COc1ccc(/C=C\C(=O)NCc2ccc3[nH]c(C)cc3c2)cc1OC,74*,108,95,11,96*,-0.4,16
Cc1cc(C)cc(NC(=O)CCC(=O)Nc2cc(C)on2)c1,75*,98,100,3,71*,-1.2,0
COc1ccc(C(C(=O)NC(C)(C)C)N(CC2CCCO2)C(=O)CCC(=O)Nc2cc(C)on2)cc1 (configuration not stated),58*,100,102,1,90*,-0.95,0
